This is a sample that favours compounds with a hit; in the whole collection about 1.6% have one here.
FLuc act counter – firefly luciferase counter-screen for stimulation assays | 200,000 tested, under 10 active | ATPlite luciferase biochemical, luminescence, 10 min; 0 = ATP-free wells, 1 = DMSO control | P08659 | activation factor at 10 µM | AID 1027;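 active = luciferase activation factor, scaled between plate controls, of at least 2 with compound at 10 µM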
Target sequence (P08659 whole entry, looked up): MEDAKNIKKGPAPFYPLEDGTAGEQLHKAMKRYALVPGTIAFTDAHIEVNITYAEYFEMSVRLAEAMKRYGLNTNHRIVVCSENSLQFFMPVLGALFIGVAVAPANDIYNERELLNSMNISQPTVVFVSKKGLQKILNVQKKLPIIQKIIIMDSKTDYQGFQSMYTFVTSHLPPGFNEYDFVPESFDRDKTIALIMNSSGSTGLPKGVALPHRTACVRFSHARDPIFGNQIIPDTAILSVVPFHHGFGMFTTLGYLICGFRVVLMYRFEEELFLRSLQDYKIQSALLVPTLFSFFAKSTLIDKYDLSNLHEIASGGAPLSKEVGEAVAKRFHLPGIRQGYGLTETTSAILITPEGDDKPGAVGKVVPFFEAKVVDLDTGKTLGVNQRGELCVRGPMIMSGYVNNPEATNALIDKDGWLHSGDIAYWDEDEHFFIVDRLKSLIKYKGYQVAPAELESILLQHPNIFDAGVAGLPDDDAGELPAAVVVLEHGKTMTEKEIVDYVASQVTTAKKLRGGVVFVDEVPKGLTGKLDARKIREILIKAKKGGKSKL
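Material: Luciferase/luciferin reagent mix | Doses: Test compounds dosed from 2 mM stocks in 100% DMSO | Timing: 10 min incubation after luciferase reagent addition, room temperature | Measured by: Luminescence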
PPC-1+TRAIL kill – compounds killing PPC-1 cancer cells with TRAIL present (potentiator screen, no TRAIL-free arm) | PPC-1 cells + TRAIL, ATPLite viability luminescence | cell killing (% activity), % at 4 µM or 5 µM | 220,000 tested, 0.41% active | AID 1443;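 active = cell killing above 50% in the first pass at 4 µM, then a duplicate retest at 5 µM averaging 50% or more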;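 also: plate controls were cells with TRAIL plus DMSO for no effect and medium-only wells lacking cells for full effect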
FLuc inhib CS – counter-screen for luciferase assay inhibitors: firefly luciferase inhibition | ATPLite firefly luciferase biochemical luminescence, 10 min | inhibition, % at 10 µM | 200,000 tested, 1.5% active | AID 1006;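 active = inhibition above about 50% when tested at 10 µM, limit read from the data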
C8 TRAIL sens – caspase-8 TRAIL sensitization | NB7+C8 cells + TRAIL, ATPlite viability luminescence | inhibition (viability loss, TRAIL sensitization), % at 10 µM | 360,000 tested, 1% active | AID 624354;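 active = compounds causing at least 50% loss of cell viability in the single-dose screen, relative to plate controls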
Starred values were filed as active, the others as inactive; . = not tested or not shown.

SMILES	FLuc act counter	PPC-1+TRAIL kill	FLuc inhib CS	C8 TRAIL sens
COc1ccc(C(=O)Nn2c(SCC(=O)c3ccc(Cl)cc3)nc3ccccc3c2=O)cc1	0.9	40.7	10.3	13.8
COc1ccc(C(CCNCc2ccc(N(C)C)cc2)C(C)C)cc1 (configuration not stated)	.	10.2	.	31.8
N#Cc1c(/N=C/c2ccco2)sc2c1CCC2	0.5	6.6	50.4*	-2.7
COc1ccc(/C=N/Nc2nncc3ccccc23)c(OC)c1	0.6	14.5	36.3	8.8
O=C(/C(C=Nc1ccc(Br)cc1)=C(/O)c1ccco1)C(F)(F)F	0.3	60.3*	65.7*	43.5
COC(=O)c1ccc(COC(=O)CNC(=O)c2ccc(C)s2)cc1	.	.	.	-14.2
CCCn1c(=S)[nH]c2sc3c(c2c1=O)CCCC3	.	.	.	27.2
Cn1c(=N)n(CC(=O)c2ccc(Br)s2)c2ccccc21	1.1	6.7	-5.2	18.4
CCOC(=O)[C@@H]1[C@H]2COc3cc(OC)ccc3[C@@H]2N2C(=O)N(c3cccc(F)c3)C(=O)[C@]12C	.	.	.	-18.1
Cc1ccc(C=Nc2ccc(N(C)C)cc2)o1	0.2	-2.1	76.4*	2.1
COc1ccc(-n2nc(N)c3c(=O)oc(N(C)C)nc32)cc1	1	-1.4	-2.1	-20.4
COc1cccc(NC(=O)c2cc3ccccc3o/c2=N\O)c1	.	.	.	55.0*
CSc1ncccc1C(=O)OCC(=O)N1CCN(S(=O)(=O)c2ccc(C)cc2C)CC1	.	.	.	-0.5
COCCNC(=O)C1(C)CCCN(C(=O)c2ccc3c(c2)OCO3)C1 (configuration not stated)	.	.	.	-22.9
O=C(NCCCc1ccccc1)c1ccncc1	1.1	14.4	-5.9	17.5
COc1ccc(/C=N/Nc2nccnc2Cl)c(OC)c1	0.5	16.3	52.2*	3.0
COc1ccc(C2C(C(=O)N3CCN(c4ccccc4)CC3)c3ccccc3C(=O)N2C)cc1 (configuration not stated)	1.1	43.0	-9.8	59.0*
COc1cc(CCC(=O)NCC2CCCO2)cc(OC)c1OC (configuration not stated)	.	.	.	2.7
CC(C)NC(=O)c1onc(CSc2ccc(C(C)C)cc2)c1C(=O)O	1	96.2*	-4.2	-9.6
Cc1ccc(-c2nc3ccccc3n2C)o1	0.3	45.0	67.5*	33.7
CC(=O)Nc1ccc(Nc2nnc(-c3ccc(O)cc3)c3ccccc23)cc1	.	.	.	3.7
CCCN(CCC)c1nc(N)nc(-c2cc(Cl)ccc2OC)n1	1.1	4.5	-7.3	-1.7
O=C1c2ccccc2C(Nc2ccc3c(c2)OCO3)N1Cc1ccc2c(c1)OCO2 (configuration not stated)	1	-0.5	-2.4	-5.0
COc1ccc2oc(C(=O)Nc3nnc(C)s3)c(C)c2c1	.	.	.	70.4*
O=C(/C=C/c1ccccc1[N+](=O)[O-])Nc1ccccc1	0.5	17.7	50.2*	20.1
SMILES	FLuc act counter	PPC-1+TRAIL kill	FLuc inhib CS	C8 TRAIL sens
CCc1nnc(NC(=O)c2ccc(OC)cc2)s1	0.2	30.7	83.2*	7.8
COc1ccc(-c2nnc(SCC#N)o2)cc1	1	9.6	-0.4	4.0
COC(=O)NNC(=S)Nc1cc(OC)ccc1OC	1.1	-9.6	-11.1	18.3
CN(C)c1ccc(NC(=O)c2cnsn2)cc1	0.3	31.7	71.5*	28.5
COC(=O)c1ccc(OCC(=O)c2ccccc2)cc1	0.7	25.0	26.8	2.9
C/C(=N\Nc1nc(C)cc(-c2ccccc2)n1)c1cccc(N)c1	.	.	.	51.2*
Cc1ccc(CNc2ccc(N3CCOCC3)cc2)s1	0.3	14.6	72.9*	67.8*
Cc1ccn2cc(-c3cccc(NC(=O)C(C)C)c3)nc2c1	0.4	2.6	57.2*	23.4
O=C(CSc1nnc(Cc2csc(Nc3cccc(Cl)c3)n2)o1)N1CCc2ccccc21	1.1	13.7	-9.6	-11.7
O=C(/C=C/c1ccccc1)c1ccccn1	0.3	3.1	70.6*	-4.9
COc1ccc(C(=O)Nc2cccc(OC)c2)cc1	0.3	46.3	66.8*	53.4*
O=C(Nc1ccc2c(c1)OCO2)c1ccc(Cl)cc1Cl	.	.	.	71.1*
O=C(/C=C/c1ccccc1)NC(NC(=S)Nc1ccc(Cl)cc1)C(Cl)(Cl)Cl (configuration not stated)	1.1	-17.7	-5.3	52.2*
Cc1cccc(C(=O)Nc2ccn(C)n2)c1	.	.	.	14.2
CCOC(=O)Cc1csc(NC(=O)/C=C\c2ccccc2)n1	0.4	19.5	59.4*	24.5
CC[C@H](C)[C@@H](CNC)NC[C@@H](Cc1ccc(O)cc1)NCC(C)(C)C	.	.	.	4.6
COc1ccccc1N1CCN(c2ccc(-c3ccccc3)nn2)CC1	0.1	36.8	90.1*	86.8*
Cc1cc(C(=O)Cn2ncc(Cl)c(Cl)c2=O)c(C)n1CC(F)(F)F	1	13.5	3.0	-3.1
COC(=O)c1nc(N)sc1C(C)C	1.1	29.1	-9.1	1.6
CCCCc1ccc(NC(=S)NCc2cccs2)cc1	1.1	13.4	-8.4	1.4
O=C1c2ccc(Cl)cc2S(=O)(=O)c2cccc(C(=O)N3CCN(c4ccc(Cl)cn4)CC3)c21	.	.	.	59.0*
CCCCc1ccc(NC(=O)c2cnccn2)cc1	0.2	20.7	75.8*	55.1*
Cc1nnsc1C(=O)Nc1ccc(S(=O)(=O)N2CCC(C)CC2)cc1	.	.	.	13.1
CCCCCCCCCCCCCCCC[N+](C)(C)CC	.	.	.	92.5*
COc1nc(C)ccc1-c1noc(-c2ccco2)n1	0.4	21.6	57.7*	22.6
SMILES	FLuc act counter	PPC-1+TRAIL kill	FLuc inhib CS	C8 TRAIL sens
O=C(C=Cc1ccccc1)c1cccs1	.	.	.	1.1
CC(C)(C)c1ccc(/C=C2\SC(=O)N(CCNC(=O)c3cccc(S(=O)(=O)N4CCOCC4)c3)C2=O)cc1	0.3	15.1	68.7*	57.6*
Cc1ccc(C=Nc2ccccc2C#N)s1	0.2	24.3	75.7*	-0.1
Cc1cc(C)c(C)c(S(=O)(=O)N2CCN(CC(=O)c3c(N)n(Cc4ccccc4)c(=O)n(C)c3=O)CC2)c1C	1	20.4	-0.6	60.9*
O=C(O)CCC(=O)Nc1ccc(N=Nc2ccccc2)cc1	0.8	25.0	18.1	-1.9
CCCCCC(=O)N1C[C@H](n2cc(COC(=O)c3ccccc3)nn2)[C@@H](O)C[C@@H]1c1ccc(Cl)cc1	.	.	.	57.5*
Cc1ccc2oc(-c3ccco3)nc2c1	0.5	-1.5	47.7	4.0
CC(C)CNC(=O)Nc1ccccc1F	1.1	6.4	-9.4	17.5
O=C(Nc1ccc(F)cc1)c1nsc(Cl)c1Cl	0.7	8.2	28.9	11.2
COCCCNC1=C(Cl)C(=O)c2ccccc2C1=O	.	6.7	.	11.8
C=CCn1c(C)cc(C(=O)CN2C(=O)c3ccccc3S2(=O)=O)c1C	.	.	.	82.6*
Clc1nc2ccccc2cc1/C=N/Nc1nc2ccccc2[nH]1	0.1	37.2	88.4*	83.3*

Screening results (PubChem)
